Source: ChEMBL document CHEMBL2163307, “Antibiotic optimization and chemical structure stabilization of thiomuracin A” (J Med Chem, 2012)
In brackets after ≈: the same amount, converted by molar mass. Activity calls are given as the source filed them. The calls are words filed in the database; no cut-off is given here.

Legend:
Escherichia coli = assay: Inhibition of elongation factor Tu-mediated protein synthesis in Escherichia coli S30 extract after 2 hrs by luciferase reporter gene assay
In short: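 Coupled transcription/translation in E. coli S30 extract with pBESTluc template DNA, methionine-minus and cysteine-minus amino acid mixes, and S30 premix; test agent added as 40× stock in 20 μL reactions. Incubated 2 h at 37 °C; luciferase formed was read by luminescence after adding an equal volume of SteadyGlo reagent. Kirromycin and puromycin were positive controls; ampicillin was the negative control.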

Enterococcus faecium = assay: Antibacterial activity against Enterococcus faecium 7130724 by broth microdilution method; type: functional
In short: (§1)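 MIC by CLSI broth microdilution (M07-A8 for aerobes; M11-A7 for anaerobes).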

Staphylococcus aureus [1] = assay: Antibacterial activity against methicillin-resistant Staphylococcus aureus isolate AKH Vienna A4.018 by broth microdilution method; type: functional
In short: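 Broth microdilution MIC following CLSI M07-A8 (2009) and M11-A7 guidelines.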

[2] = Antibacterial activity against Clostridium difficile ATCC 43255 by broth microdilution method; type: functional; settings: Clostridioides difficile; in short: as §1
Streptococcus pyogenes = assay: Antibacterial activity against Streptococcus pyogenes ATCC BAA-595 by broth microdilution method; type: functional; in short: as §1
Enterococcus faecalis [3] = assay: Antibacterial activity against Enterococcus faecalis ATCC 29212 by broth microdilution method; type: functional; in short: as §1
[4] = Solubility of the compound in DMF solution; type: physicochemical
[5] = Chemical stability of the compound in water at room temperature; type: physicochemical; settings: buffer
[6] = Chemical stability of the compound in MeOH at room temperature; type: physicochemical
[7] = Chemical stability of the compound in HCl at room temperature; type: physicochemical; settings: buffer
[8] = Solubility of the compound in DMSO solution; type: physicochemical
[9] = Chemical stability of the compound in water at 50 degC; type: physicochemical; settings: buffer
[10] = Chemical stability of the compound in MeOH at 50 degC; type: physicochemical
[11] = Chemical stability of the compound in HCl at 50 degC; type: physicochemical; settings: buffer
[12] = Clearance in Sprague-Dawley rat at 1 mg/kg, iv; type: ADME, organism-based; set-up: dose 1 mg/kg, route intravenous; settings: in vivo
In short: (§2)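 Intravenous PK (N = 2) in male Sprague−Dawley rats (220−270 g, about 6−10 weeks old) with dual jugular vein cannulas. Rats were fasted overnight before dosing and for 8 h after. Blood was collected into K2EDTA tubes and plasma was assayed by LC-MS/MS.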

Staphylococcus aureus [13] = assay: Antibacterial activity against Staphylococcus aureus ATCC 49951 infected in iv dosed CD1 mouse assessed as protection from lethal infection administered 1 hr and 5 hrs post-infection measured after 5 days; type: functional; settings: for ED50: ATCC 49951, iv
In short: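 Female CD1 mice (21−25 g) infected ip with 1 × 10^8 CFU/mouse in 0.9% NaCl (10−100× minimal lethal dose). iv tail-vein bolus at 1 and 5 h post-inoculation, several dose levels, six mice per group. Watched 5 days with body temperature monitoring; moribund animals euthanized. ED50 with 95% CI from day-5 survival by probit analysis.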

[14] = Half life in Sprague-Dawley rat at 1 mg/kg, iv; type: ADME, organism-based; set-up: dose 1 mg/kg, route intravenous; settings: in vivo; in short: as §2
[15] = AUC in Sprague-Dawley rat at 1 mg/kg, iv; type: ADME, organism-based; set-up: dose 1 mg/kg, route intravenous; settings: plasma; in short: as §2
Staphylococcus aureus [16] = assay: Antibacterial activity against Staphylococcus aureus ATCC 49951; type: functional
Enterococcus faecalis [17] = assay: Antibacterial activity against Enterococcus faecalis isolate NB04025 infected in iv dosed CD1 mouse assessed as protection from lethal infection after 5 days; type: functional; settings: for ED50: 120 h
In short: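 Female CD1 mice (21−25 g) infected ip with 1 × 10^8 CFU/mouse in 50% sterile rat fecal extract (10−100× minimal lethal dose). Single iv tail-vein bolus immediately after inoculation, several dose levels, six mice per group. Observed 5 days with implanted temperature transponders; moribund mice euthanized. ED50 with 95% CI from day-5 survival by probit analysis.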

[18] = Volume of distribution at steady state in Sprague-Dawley rat at 1 mg/kg, iv; type: ADME, organism-based; set-up: dose 1 mg/kg, route intravenous; settings: in vivo, read-out: Vdss; in short: as §2
Enterococcus faecalis [19] = assay: Antibacterial activity against Enterococcus faecalis isolate NB04025; type: functional
Enterococcus faecalis [20] = assay: Ratio of daptomycin ED50 to compound ED50 for Enterococcus faecalis isolate NB04025 infected in iv dosed CD1 mouse; type: functional
In short: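 Female CD1 mice (21−25 g) infected intraperitoneally with 1 × 10^8 CFU/mouse E. faecalis in 50% sterile rat fecal extract. Single iv tail-vein bolus given immediately after inoculation, at several dose levels, to groups of six mice. Vehicle was 5% DMA, 30% PEG400, 10% cremophor EL, 5% 0.1 N NaOH and 50% pH 7.4 buffer; daptomycin was given in saline. Survival followed 5 days; ED50 with 95% CI by probit analysis of day-5 survival.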

C=C(NC(=O)c1csc(-c2ccc3c(n2)-c2csc(n2)-c2csc(n2)[C@H]([C@@H](C)[C@@H]2CO2)NC(=O)[C@H](Cc2ccc(O)cc2)NC(=O)c2csc(n2)[C@H]([C@H](O)c2ccccc2)NC(=O)c2nc(sc2C)[C@H](CC(N)=O)NC(=O)c2csc-3n2)n1)C(=O)NC(=C)C(=O)OC
inhibition (Escherichia coli): inactive | MIC (Enterococcus faecium): 8 µg/mL (≈ 5.91 µM) | MIC (Staphylococcus aureus [1]): > 32 µg/mL | MIC [2]: 1 µg/mL (≈ 0.739 µM) | MIC (Streptococcus pyogenes): > 32 µg/mL | MIC (Enterococcus faecalis [3]): 8 µg/mL (≈ 5.91 µM)

C=C(NC(=O)C(=C)NC(=O)c1csc(-c2ccc3c(n2)-c2csc(n2)-c2csc(n2)[C@H]([C@@H](C)[C@@H]2CO2)NC(=O)[C@H](Cc2ccc(O)cc2)NC(=O)c2csc(n2)[C@H]([C@H](O)c2ccccc2)NC(=O)c2nc(sc2C)[C@H](CC(N)=O)NC(=O)c2csc-3n2)n1)C(=O)O [THIOMURACIN A]
MIC (Enterococcus faecium): 0.5 µg/mL (≈ 0.373 µM) | solubility [4]: soluble | MIC (Staphylococcus aureus [1]): 0.5 µg/mL (≈ 0.373 µM) | Stability [5]: Stable | MIC [2]: 0.03 µg/mL (≈ 0.0224 µM) | Stability [6]: Stable | Stability [7]: Stable | solubility [8]: soluble | Stability [9]: Unstable | Stability [10]: Unstable | MIC (Streptococcus pyogenes): 0.5 µg/mL (≈ 0.373 µM) | Stability [11]: Unstable | MIC (Enterococcus faecalis [3]): 0.5 µg/mL (≈ 0.373 µM)

Cc1sc2nc1C(=O)N[C@@H]([C@H](O)c1ccccc1)c1nc(cs1)C(=O)N[C@@H](Cc1ccc(O)cc1)C(=O)N[C@@H]([C@@H](C)[C@@H](O)CN)c1nc(cs1)-c1nc(cs1)-c1nc(-c3nc(C(N)=O)cs3)ccc1-c1nc(cs1)C(=O)N[C@H]2CC(N)=O
MIC (Enterococcus faecium): 1 µg/mL (≈ 0.821 µM) | MIC (Staphylococcus aureus [1]): 2 µg/mL (≈ 1.64 µM) | MIC [2]: 1 µg/mL (≈ 0.821 µM) | MIC (Streptococcus pyogenes): > 32 µg/mL | MIC (Enterococcus faecalis [3]): 1 µg/mL (≈ 0.821 µM)

Cc1sc2nc1C(=O)N[C@@H]([C@H](O)c1ccccc1)c1nc(cs1)C(=O)N[C@@H](Cc1ccc(O)cc1)C(=O)N1C[C@H](O)[C@H](C)[C@H]1c1nc(cs1)-c1nc(cs1)-c1nc(-c3nc(C(N)=O)cs3)ccc1-c1nc(cs1)C(=O)N[C@H]2CC(N)=O
MIC (Enterococcus faecium): 0.5 µg/mL (≈ 0.417 µM) | clearance [12]: 10.1 mL/min/kg | MIC (Staphylococcus aureus [1]): 0.25 µg/mL (≈ 0.208 µM) | MIC [2]: < 0.008 µg/mL | Activity (Staphylococcus aureus [13]): Dose-dependent effect | ED50 (Staphylococcus aureus [13]): 8 mg/kg | half-life [14]: 204 min | AUC [15]: 1.35 µM·h | MIC (Streptococcus pyogenes): 1 µg/mL (≈ 0.833 µM) | MIC (Staphylococcus aureus [16]): 1 µg/mL (≈ 0.833 µM) | Activity (Enterococcus faecalis [17]): Dose-dependent effect | ED50 (Enterococcus faecalis [17]): 1.5 mg/kg | Vd [18]: 0.134 L/kg | MIC (Enterococcus faecalis [19]): 0.125 µg/mL (≈ 0.104 µM) | MIC (Enterococcus faecalis [3]): 0.25 µg/mL (≈ 0.208 µM) | Ratio ED50 (Enterococcus faecalis [20]): 2

Cc1sc2nc1C(=O)N[C@@H]([C@H](O)c1ccccc1)c1nc(cs1)C(=O)N[C@@H](Cc1ccc(O)cc1)C(=O)N[C@@H]([C@@H](C)[C@@H](O)CO)c1nc(cs1)-c1nc(cs1)-c1nc(-c3nc(C(N)=O)cs3)ccc1-c1nc(cs1)C(=O)N[C@H]2CC(N)=O
MIC (Enterococcus faecium): > 32 µg/mL | MIC (Staphylococcus aureus [1]): > 32 µg/mL | MIC [2]: 2 µg/mL (≈ 1.64 µM) | MIC (Streptococcus pyogenes): > 32 µg/mL | MIC (Enterococcus faecalis [3]): > 32 µg/mL

C=C(NC(=O)c1csc(-c2ccc3c(n2)-c2csc(n2)-c2csc(n2)[C@H]([C@@H](C)[C@@H]2CO2)NC(=O)[C@H](Cc2ccc(OC)cc2)NC(=O)c2csc(n2)[C@H]([C@H](O)c2ccccc2)NC(=O)c2nc(sc2C)[C@H](CC(N)=O)NC(=O)c2csc-3n2)n1)C(=O)NC(=C)C(=O)OC
inhibition (Escherichia coli): inactive | MIC (Enterococcus faecium): 8 µg/mL (≈ 5.85 µM) | MIC (Staphylococcus aureus [1]): > 32 µg/mL | MIC [2]: 1 µg/mL (≈ 0.731 µM) | MIC (Streptococcus pyogenes): > 32 µg/mL | MIC (Enterococcus faecalis [3]): 8 µg/mL (≈ 5.85 µM)

Cc1sc2nc1C(=O)N[C@@H]([C@H](O)c1ccccc1)c1nc(cs1)C(=O)N[C@@H](Cc1ccc(O)cc1)C(=O)N[C@@H]([C@@H](C)[C@@H]1CO1)c1nc(cs1)-c1nc(cs1)-c1nc(-c3nc(C(N)=O)cs3)ccc1-c1nc(cs1)C(=O)N[C@H]2CC(N)=O
MIC (Enterococcus faecium): 0.125 µg/mL (≈ 0.104 µM) | MIC (Staphylococcus aureus [1]): 0.5 µg/mL (≈ 0.417 µM) | MIC [2]: 0.003 µg/mL (≈ 0.0025 µM) | MIC (Streptococcus pyogenes): 2 µg/mL (≈ 1.67 µM) | MIC (Enterococcus faecalis [3]): 0.25 µg/mL (≈ 0.208 µM)

C=C(NC(=O)c1csc(-c2ccc3c(n2)-c2csc(n2)-c2csc(n2)[C@H]([C@@H](C)[C@@H]2CO2)NC(=O)[C@H](Cc2ccc(OC(C)=O)cc2)NC(=O)c2csc(n2)[C@H]([C@H](OC(C)=O)c2ccccc2)NC(=O)c2nc(sc2C)[C@H](CC(N)=O)NC(=O)c2csc-3n2)n1)C(=O)NC(=C)C(=O)OC
inhibition (Escherichia coli): inactive | MIC (Enterococcus faecium): 32 µg/mL (≈ 22.3 µM) | MIC (Staphylococcus aureus [1]): > 32 µg/mL | MIC [2]: > 4 µg/mL | MIC (Streptococcus pyogenes): > 32 µg/mL | MIC (Enterococcus faecalis [3]): 32 µg/mL (≈ 22.3 µM)

Cc1sc2nc1C(=O)NCc1nc(cs1)C(=O)N[C@@H](Cc1ccc(O)cc1)C(=O)N1C[C@H](O)[C@H](C)[C@H]1c1nc(cs1)-c1nc(cs1)-c1nc(-c3nc(C(N)=O)cs3)ccc1-c1nc(cs1)C(=O)N[C@H]2CC(N)=O
MIC (Enterococcus faecium): 4 µg/mL (≈ 3.66 µM) | MIC (Staphylococcus aureus [1]): 2 µg/mL (≈ 1.83 µM) | MIC (Streptococcus pyogenes): > 32 µg/mL | MIC (Enterococcus faecalis [3]): 4 µg/mL (≈ 3.66 µM)

CCCCCCCCCC(=O)N[C@@H](Cc1c[nH]c2ccccc12)C(=O)N[C@H](CC(N)=O)C(=O)N[C@@H](CC(=O)O)C(=O)N[C@@H]1C(=O)NCC(=O)N[C@@H](CCCN)C(=O)N[C@@H](CC(=O)O)C(=O)N[C@H](C)C(=O)N[C@@H](CC(=O)O)C(=O)NCC(=O)N[C@H](CO)C(=O)N[C@@H]([C@H](C)CC(=O)O)C(=O)N[C@@H](CC(=O)c2ccccc2N)C(=O)O[C@@H]1C
Activity (Staphylococcus aureus [13]): Dose-dependent effect | ED50 (Staphylococcus aureus [13]): 0.3 mg/kg | Activity (Enterococcus faecalis [17]): Dose-dependent effect | ED50 (Enterococcus faecalis [17]): 3 mg/kg

Cc1sc2nc1C(=O)N[C@@H]([C@H](O)c1ccccc1)c1nc(cs1)C(=O)N[C@@H](Cc1ccc(O)cc1)C(=O)N[C@@H]([C@@H](C)[C@@H](O)CCl)c1nc(cs1)-c1nc(cs1)-c1nc(-c3nc(C(N)=O)cs3)ccc1-c1nc(cs1)C(=O)N[C@H]2CC(N)=O
MIC (Enterococcus faecium): 0.5 µg/mL (≈ 0.404 µM) | MIC (Staphylococcus aureus [1]): 0.5 µg/mL (≈ 0.404 µM) | MIC [2]: 0.25 µg/mL (≈ 0.202 µM) | MIC (Streptococcus pyogenes): 2 µg/mL (≈ 1.62 µM) | MIC (Enterococcus faecalis [3]): 0.25 µg/mL (≈ 0.202 µM)
